Values after ≈ are worked out from the molar mass of the structure shown. Active and inactive are the calls of the source. No cut-off for these calls is given here.
Key:
[1] = test system: Staphylococcus epidermidis; test: Antimicrobial activity against Staphylococcus epidermidis ATCC 12228 after 18 hrs by twofold serial microdilution method; format: functional; conditions: ATCC 12228, 18 h
Staphylococcus aureus [2] = test: Antimicrobial activity against Staphylococcus aureus ATCC 25923 at 400 ug after 18 hrs by disc-diffusion method; format: functional; conditions: ATCC 25923, 18 h, read-out: IZ
Method in brief: (§1)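 Disc diffusion on Mueller-Hinton II agar per CLSI; 9 mm paper discs loaded with 400 µg compound from DMSO solution, dried, placed on agar; growth inhibition zone diameter read after 18 h at 35°C.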

[3] = test system: Staphylococcus epidermidis; test: Antimicrobial activity against hospital methicillin-resistant Staphylococcus epidermidis 24/04 after 18 hrs by twofold serial microdilution method; format: functional; conditions: 24/04, 18 h
Method in brief: (§2)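 Twofold serial microdilution in Mueller-Hinton broth. Compound stock was made in DMSO and diluted in sterile water. Tested range was 0.125–512 µg/mL. Final inoculum was 10^5 CFU/mL. Plates were incubated 18 h at 35 °C. MIC is the lowest concentration preventing visible growth.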

Staphylococcus aureus [4] = test: Antimicrobial activity against Staphylococcus aureus NCTC 4163 at 400 ug after 18 hrs by disc-diffusion method; format: functional; conditions: NCTC 4163, 18 h, read-out: IZ; method in brief: as §1
Proteus vulgaris = test: Antimicrobial activity against Proteus vulgaris NCTC 4635 at 400 ug after 18 hrs by disc-diffusion method; format: functional; method in brief: as §1
Bacillus cereus = test: Antimicrobial activity against Bacillus cereus ATCC 11778 at 400 ug after 18 hrs by disc-diffusion method; format: functional; conditions: ATCC 11778, 18 h, read-out: IZ; method in brief: as §1
Staphylococcus aureus [5] = test: Antimicrobial activity against Staphylococcus aureus ATCC 29213 at 400 ug after 18 hrs by disc-diffusion method; format: functional; conditions: ATCC 29213, 18 h, read-out: IZ; method in brief: as §1
[6] = test system: Staphylococcus epidermidis; test: Antimicrobial activity against hospital methicillin-resistant Staphylococcus epidermidis 63/04 after 18 hrs by twofold serial microdilution method; format: functional; conditions: 63/04, 18 h; method in brief: as §2
[7] = test system: Staphylococcus epidermidis; test: Antimicrobial activity against hospital methicillin-resistant Staphylococcus epidermidis 31/04 after 18 hrs by twofold serial microdilution method; format: functional; conditions: 31/04, 18 h; method in brief: as §2
Enterococcus hirae = test: Antimicrobial activity against Enterococcus hirae ATCC 10541 at 400 ug after 18 hrs by disc-diffusion method; format: functional; conditions: for zone of inhibition at 400 µg/disc: ATCC 10541, 18 h, read-out: IZ; method in brief: as §1
Staphylococcus aureus [8] = test: Antimicrobial activity against Staphylococcus aureus ATCC 29213 after 18 hrs by twofold serial microdilution method; format: functional; conditions: ATCC 29213, 18 h
[9] = test system: Staphylococcus epidermidis; test: Antimicrobial activity against Staphylococcus epidermidis ATCC 12228 at 400 ug after 18 hrs by disc-diffusion method; format: functional; conditions: for zone of inhibition at 400 µg/disc: ATCC 12228, 18 h, read-out: IZ; method in brief: as §1
Micrococcus luteus [10] = test: Antimicrobial activity against Micrococcus luteus ATCC 10240 at 400 ug after 18 hrs by disc-diffusion method; format: functional; conditions: for zone of inhibition at 400 µg/disc: ATCC 10240, 18 h, read-out: IZ; method in brief: as §1
Micrococcus luteus [11] = test: Antimicrobial activity against Micrococcus luteus ATCC 9341 at 400 ug after 18 hrs by disc-diffusion method; format: functional; conditions: for zone of inhibition at 400 µg/disc: ATCC 9341, 18 h, read-out: IZ; method in brief: as §1
Staphylococcus aureus [12] = test: Antimicrobial activity against hospital methicillin-resistant Staphylococcus aureus 522/11 after 18 hrs by twofold serial microdilution method; format: functional; conditions: 522/11, 18 h; method in brief: as §2
[13] = test system: Staphylococcus epidermidis; test: Ratio of ciprofloxacin MIC to compound MIC for hospital methicillin-resistant Staphylococcus epidermidis 76/04 after 18 hrs by twofold serial microdilution method; format: functional
Method in brief: (§3)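 Ratio of MICs for ciprofloxacin and test agent, each from twofold serial broth microdilution in Mueller-Hinton broth following CLSI guidelines. DMSO stock was diluted in sterile water to 0.125–512 µg/mL, with a final inoculum of 10^5 CFU/mL.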

[14] = Antiviral activity against Bovine viral diarrhea virus 1-NADL ATCC VR-534 infected in MDBK cells assessed as protection against virus-induced cytopathogenicity after 3 to 4 days by MTT assay; format: functional, cell-based; conditions: Bovine viral diarrhea virus isolates and strains, ATCC VR-534, MDBK
Method in brief: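 Cells seeded in 96-well plates (BHK 5x10^4, MDBK 3x10^4 cells/well), grown overnight to confluence, infected at m.o.i. 0.01 (BHK for Reo-1, MDBK for BVDV); serial compound dilutions in maintenance medium with 0.5% inactivated FBS added after 1 h; viability by MTT after 3–4 days at 37°C; EC50 for 50% protection by linear regression.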

Staphylococcus aureus [15] = test: Ratio of ciprofloxacin MIC to compound MIC for hospital methicillin-resistant Staphylococcus aureus 81/05 after 18 hrs by twofold serial microdilution method; format: functional; method in brief: as §3
Staphylococcus aureus [16] = test: Antimicrobial activity against hospital methicillin-resistant Staphylococcus aureus 54/05 after 18 hrs by twofold serial microdilution method; format: functional; conditions: 54/05, 18 h; method in brief: as §2
Staphylococcus aureus [17] = test: Ratio of ciprofloxacin MIC to compound MIC for hospital methicillin-resistant Staphylococcus aureus 54/05 after 18 hrs by twofold serial microdilution method; format: functional; method in brief: as §3
Vaccinia virus = test: Antiviral activity against Human Vaccinia virus ATCC VR-1549 infected in African green monkey Vero 76 cells assessed as reduction of virus-plaque formation after 3 days by crystal violet staining; format: functional, organism-based; conditions: Orthopoxvirus vaccinia, ATCC VR-1549, Vero, 72 h
[18] = test system: Staphylococcus epidermidis; test: Ratio of ciprofloxacin MIC to compound MIC for hospital methicillin-resistant Staphylococcus epidermidis 62/04 after 18 hrs by twofold serial microdilution method; format: functional; method in brief: as §3
Staphylococcus aureus [19] = test: Ratio of ciprofloxacin MIC to compound MIC for hospital methicillin-resistant Staphylococcus aureus 573/11 after 18 hrs by twofold serial microdilution method; format: functional; method in brief: as §3
[20] = test system: Staphylococcus epidermidis; test: Ratio of ciprofloxacin MIC to compound MIC for hospital methicillin-resistant Staphylococcus epidermidis 24/04 after 18 hrs by twofold serial microdilution method; format: functional
Human alphaherpesvirus 1 = test: Antiviral activity against Human herpesvirus 1 KOS ATCC VR-1493 infected in African green monkey Vero 76 cells assessed as reduction of virus-plaque formation after 3 days by crystal violet staining; format: functional, organism-based; conditions: Human alphaherpesvirus 1, KOS ATCC VR1493, Vero, 72 h
Method in brief: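 Plaque reduction: Vero-76 at 2x10^5 cells/well grown to confluent monolayers, infected 2 h at 50–100 PFU/well; after removing unadsorbed virus, overlay of D-MEM, 1% inactivated FBS, 0.75% methylcellulose with or without serial compound dilutions; 3 days at 37°C, fixed and stained with crystal violet in 50% ethanol, plaques counted; EC50 by linear regression.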

Poliovirus 1 = test: Antiviral activity against Poliovirus type 1 ATCC VR-1562 infected in African green monkey Vero 76 cells assessed as reduction of virus-plaque formation after 2 days by crystal violet staining; format: functional, organism-based; conditions: Enterovirus C, ATCC VR-1562, Vero, 48 h
[21] = test system: Staphylococcus epidermidis; test: Ratio of ciprofloxacin MIC to compound MIC for hospital methicillin-resistant Staphylococcus epidermidis 151/04 after 18 hrs by twofold serial microdilution method; format: functional; method in brief: as §3
[22] = test system: Staphylococcus epidermidis; test: Ratio of ciprofloxacin MIC to compound MIC for hospital methicillin-resistant Staphylococcus epidermidis 63/04 after 18 hrs by twofold serial microdilution method; format: functional; method in brief: as §3
Staphylococcus aureus [23] = test: Ratio of ciprofloxacin MIC to compound MIC for hospital methicillin-resistant Staphylococcus aureus 522/11 after 18 hrs by twofold serial microdilution method; format: functional; method in brief: as §3
Staphylococcus aureus [24] = test: Ratio of ciprofloxacin MIC to compound MIC for hospital methicillin-resistant Staphylococcus aureus 57/05 after 18 hrs by twofold serial microdilution method; format: functional; method in brief: as §3
[25] = Cytotoxicity against human MT4 cells; format: cell-based

SMILES	MIC [1] [µg/mL]	zone of inhibition at 400 µg/disc (Staphylococcus aureus [2]) [mm]	MIC [3] [µg/mL]	zone of inhibition at 400 µg/disc (Staphylococcus aureus [4]) [mm]	zone of inhibition at 400 µg/disc (Bacillus cereus) [mm]	zone of inhibition at 400 µg/disc (Staphylococcus aureus [5]) [mm]	MIC [6] [µg/mL]	MIC [7] [µg/mL]	MIC (Staphylococcus aureus [8]) [µg/mL]	zone of inhibition at 400 µg/disc [9] [mm]	zone of inhibition at 400 µg/disc (Micrococcus luteus [10]) [mm]	zone of inhibition at 400 µg/disc (Micrococcus luteus [11]) [mm]	MIC (Staphylococcus aureus [12]) [µg/mL]	Ratio [13]	EC50 [14] [µM]	Ratio (Staphylococcus aureus [15])	MIC (Staphylococcus aureus [16]) [µg/mL]	Ratio (Staphylococcus aureus [17])	inhibition zone (IZ) (Proteus vulgaris)	EC50 (Vaccinia virus) [µM]	also measured
O=C(O)c1cn(C2CC2)c2cc(N3CCNCC3)c(F)cc2c1=O [CIPROFLOXACIN]	0.25 (≈ 0.754 µM)	26	64 (≈ 193 µM)	26	30	22	4 (≈ 12.1 µM)	64 (≈ 193 µM)	0.5 (≈ 1.51 µM)	30	22	24	128 (≈ 386 µM)	–	–	–	–	–	–	–	zone of inhibition at 400 µg/disc (Proteus vulgaris; NCTC 4635, 18 h, read-out: IZ): 36 mm; zone of inhibition at 400 µg/disc (Enterococcus hirae): 18 mm
FC(F)(F)c1cccc(NC(S)=Nc2ccc(Cl)c(Cl)c2)c1	2 (≈ 5.48 µM)	14	1 (≈ 2.74 µM)	15	13	15	2 (≈ 5.48 µM)	1 (≈ 2.74 µM)	0.5 (≈ 1.37 µM)	13	16	15	1 (≈ 2.74 µM)	128	> 10	128	2 (≈ 5.48 µM)	128	inactive	> 16	Ratio [18]: 128; zone of inhibition at 400 µg/disc (Enterococcus hirae): 15 mm; Ratio (Staphylococcus aureus [19]): 128; Ratio [20]: 128; EC50 (Human alphaherpesvirus 1): > 16 µM; EC50 (Poliovirus 1): > 16 µM; Ratio [21]: 128; Ratio [22]: 128; Ratio (Staphylococcus aureus [23]): 128; Ratio (Staphylococcus aureus [24]): 128
FC(F)(F)c1cccc(NC(S)=NCc2ccccc2)c1	32 (≈ 103 µM)	19	16 (≈ 51.6 µM)	18	15	16	16 (≈ 51.6 µM)	16 (≈ 51.6 µM)	8 (≈ 25.8 µM)	17	15	19	16 (≈ 51.6 µM)	128	> 40	128	8 (≈ 25.8 µM)	128	inactive	> 35	CC50 [25]: 45 µM; Ratio [18]: 128; inhibition zone (IZ) (Enterococcus hirae): inactive; Ratio (Staphylococcus aureus [19]): 128; Ratio [20]: 128; EC50 (Human alphaherpesvirus 1): > 35 µM; EC50 (Poliovirus 1): > 35 µM; Ratio [21]: 128; Ratio [22]: 128; Ratio (Staphylococcus aureus [23]): 128; Ratio (Staphylococcus aureus [24]): 128
FC(F)(F)c1cccc(NC(=S)Nc2ccc(Cl)cc2)c1	8 (≈ 24.2 µM)	12	16 (≈ 48.4 µM)	12	12	12	16 (≈ 48.4 µM)	16 (≈ 48.4 µM)	8 (≈ 24.2 µM)	–	–	–	16 (≈ 48.4 µM)	128	> 17	128	16 (≈ 48.4 µM)	128	inactive	> 11	CC50 [25]: 6.8 µM; Ratio [18]: 128; inhibition zone (IZ) (Enterococcus hirae): inactive; Ratio (Staphylococcus aureus [19]): 128; inhibition zone (IZ) [9]: inactive; Ratio [20]: 128; EC50 (Human alphaherpesvirus 1): > 11 µM; EC50 (Poliovirus 1): > 11 µM; Ratio [21]: 128; Ratio [22]: 128; Ratio (Staphylococcus aureus [23]): 128; inhibition zone (IZ) (Micrococcus luteus [10]): inactive; inhibition zone (IZ) (Micrococcus luteus [11]): inactive; Ratio (Staphylococcus aureus [24]): 128

From ChEMBL document CHEMBL3616436, “Synthesis, cytotoxicity and antimicrobial activity of thiourea derivatives incorporating 3-(trifluoromethyl)phenyl moiety” (Eur J Med Chem, 2015)
